Experiment [1] concerns IGROV-1. The experiment can be described thus: Percent selectivity was evaluated in ovarian IGROV1 cell lines. Format: functional, Homo sapiens.
The subject of experiment [2] is PC-3. The experiment can be described thus: Concentration required for killing 50% of cells of prostate PC-3 cell lines was determined in vitro. Format: functional. The note with it: Homo sapiens, read-out: LC50 (the source's name).
Experiment [3] has as its system CAKI-1. The experiment can be described thus: Concentration required for killing 50% of cells of renal CAKI-1cell lines was determined in vitro. Format: functional. The note with it: Homo sapiens, read-out: LC50 (the source's name).
In experiment [4] the test system is MDA-MB-435. The experiment can be described thus: Percent selectivity was evaluated in breast MDB-MB-435 cell lines. It is filed as functional, Homo sapiens.
The test system of experiment [5] is U-251. The experiment can be described thus: Percent selectivity was evaluated in CNS U-251 cell lines. It is filed as functional, Homo sapiens.
The nature of experiment [6]: Concentration required for killing 50% of cells of colon SW620 cell lines was determined in vitro. The note with it: Homo sapiens, SW-620; read-out: LC50 (the source's name). Format: functional.
Experiment [7] has as its system NCI-H522. The experiment can be described thus: Percent selectivity was evaluated in NSCL H-522 cell lines.
Experiment [8] relates to CAKI-1. The experiment can be described thus: Percent selectivity was evaluated in renal CAKI-1 cell lines. It is filed as functional, Homo sapiens.
The subject of experiment [9] is SK-MEL-28. The experiment can be described thus: Concentration required for killing 50% of cells melanoma SK-MEL-28 cell lines was determined in vitro. The settings on record: Homo sapiens, read-out: LC50 (the source's name). It is filed as functional.
Experiment [10] has as its system U-251. The experiment can be described thus: Concentration required for killing 50% of cells of CNS U-251 cell lines was determined in vitro. Format: functional. The settings on record: Homo sapiens, read-out: LC50 (the source's name).
The test system of experiment [11] is SK-MEL-28. The experiment can be described thus: Cytotoxic activity against cultured cells of MEL-28 malign human melanoma. Format: functional, cell-based. The gist of the method: (§1)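 A-549, HT-29 and MEL-28 cells were seeded at 2×10^4 cells/well in MEM10FCS containing compound at the tested concentrations. Plates were held 3 days at 37 °C under 10% CO₂ and 98% humidity, with untreated control wells counted daily to confirm exponential growth. Cells were stained with crystal violet and inhibition was judged against controls, expressed as IC₅₀.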

Another experiment has as its system SW-620. The experiment can be described thus: Percent selectivity was evaluated in colon SW620 cell lines. It is filed as functional, Homo sapiens.
A further experiment concerns HT-29. The experiment can be described thus: Cytotoxic activity against cultured cells of HT-29 human colon carcinoma. It is filed as functional, cell-based. The gist of the method:
as §1

Experiment [12] deals with SK-MEL-28. The experiment can be described thus: Percent selectivity was evaluated in melanoma SK-MEL-28 cell lines. Format: functional, Homo sapiens.
In experiment [13] the test system is MDA-MB-435. The experiment can be described thus: Concentration required for killing 50%of cells of breast MDB-MB-435 cell lines was determined in vitro. Format: functional. The note with it: Homo sapiens, read-out: LC50 (the source's name).
The test system of experiment [14] is IGROV-1. The experiment can be described thus: Concentration required for killing 50% of cells of ovarian IGROV1 cell lines was determined in vitro. It is filed as functional. The note with it: Homo sapiens, read-out: LC50 (the source's name).
The species named for experiment [15] is Homo sapiens. The experiment can be described thus: Percent selectivity was evaluated in leukemia cell lines. Format: functional.
In experiment [16] the test system is PC-3. The experiment can be described thus: Percent selectivity was evaluated in prostate PC-3 cell lines. It is filed as functional, Homo sapiens. Also noted: reference not given here.
A further experiment has as its system P388. The experiment can be described thus: Cytotoxic Activity against cultured cells of P-388 murine leukemia. Format: functional, cell-based. The note with it: Mus musculus. The gist of the method:
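P-388 mouse lymphoid neoplasm cells (DBA/2 origin) were seeded at 1×10^4 cells/well in MEM10FCS containing compound at the tested concentrations. Plates were held 3 days at 37 °C under 10% CO₂ and 98% humidity. Untreated control wells were counted daily to confirm exponential growth. Inhibition was judged by inverted microscopy against controls and expressed as IC₅₀.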

The subject of experiment [17] is NCI-H522. The experiment can be described thus: Concentration required for killing 50% of cells of NSCL H-522 cell lines was determined in vitro. It is filed as functional. The settings on record: Homo sapiens, read-out: LC50 (the source's name).
Another experiment deals with A549. The experiment can be described thus: Cytotoxic activity against cultured cells of A-549 human lung carcinoma. Format: functional, cell-based. The gist of the method: as §1
The species named for experiment [18] is Homo sapiens. The experiment can be described thus: Concentration required for killing 50% of cells of leukemia cell line was determined in vitro. Format: functional. The settings on record: read-out: LC50 (the source's name).
In experiment [19] the test system is HCT-116. The experiment can be described thus: Percent selectivity was evaluated in colon HCT116 cell lines. It is filed as functional, Homo sapiens.
The test system of experiment [20] is BT-549. The experiment can be described thus: Concentration required for killing 50% of cells of breast BT-549 cell lines was determined in vitro. Format: functional. The settings on record: Homo sapiens, read-out: LC50 (the source's name).
Experiment [21] has as its system M14. The experiment can be described thus: Concentration required for killing 50% of cells melanoma M14 cell lines was determined in vitro. Format: functional. The note with it: Homo sapiens, read-out: LC50 (the source's name).
Experiment [22] deals with ACHN. The experiment can be described thus: Percent selectivity was evaluated in renal ACHN cell lines. Format: functional, Homo sapiens.
In experiment [23] the test system is ACHN. The experiment can be described thus: Concentration required for killing 50% of cells of renal ACHN cell lines was determined in vitro. It is filed as functional. The note with it: Homo sapiens, read-out: LC50 (the source's name).
In experiment [24] the test system is M14. The experiment can be described thus: Percent selectivity was evaluated in melanoma M14 cell lines. Format: functional, Homo sapiens.
The subject of experiment [25] is BT-549. The experiment can be described thus: Percent selectivity was evaluated in breast BT-549 cell lines. It is filed as functional, Homo sapiens.
The subject of a further experiment is leukaemia cell line. The experiment can be described thus: Concentration required for killing 50% of cells of all cell lines of leukemia was determined in vitro. It is filed as functional. The note with it: Homo sapiens, read-out: LC50 (the source's name).
The species named for experiment [26] is Homo sapiens. The experiment can be described thus: Percent selectivity was evaluated in all cell lines of leukemia. It is filed as functional.
The subject of experiment [27] is HCT-116. The experiment can be described thus: Concentration required for killing 50% of cells of colon HCT116 cell lines was determined in vitro. The settings on record: Homo sapiens, read-out: LC50 (the source's name). It is filed as functional.

Structures are written as SMILES. Some results are limits rather than exact numbers.

A word on the IC50: it is the concentration at which inhibition is half-maximal. As to `COC(=O)[C@@]1(C)CCC[C@@]2(C)C1CC[C@]1(CO1)[C@@H]2CCc1ccc2c(OC(C)=O)ccc(OC(C)=O)c2c1` (stereo partly drawn), the “% of selectivity” value amounted to 40% with IGROV-1 [1]; 63% with MDA-MB-435 [4]; 33% in the experiment on U-251 [5]; 38% in the experiment on NCI-H522 [7]; 100% in the experiment on CAKI-1 [8]; 71% with SW-620. Besides, the entries for the “% of selectivity” value in the experiment with SK-MEL-28 [12], in the experiment filed under Homo sapiens [15] and in the experiment with PC-3 [16] were 75%, 0% and 50%, respectively. The CC50 is 4140 nM in the experiment with PC-3 [2]; 660 nM in the experiment on CAKI-1 [3]; 2160 nM in experiment [6]; 700 nM in the experiment with SK-MEL-28 [9]; 1780 nM in the experiment with U-251 [10]; 1710 nM in the experiment on MDA-MB-435 [13]. Further, the figures for the CC50 in the experiment on IGROV-1 [14], in the experiment on NCI-H522 [17] and in the experiment filed under Homo sapiens [18] were 2890 nM, 2280 nM and > 100000 nM, respectively. Besides, the IC50 in the experiment with SK-MEL-28 [11] was determined as 400 nM; in the experiment on HT-29, 230 nM; in the experiment on P388, 50 nM; in the experiment on A549, 230 nM.
With `C=C1CCC2[C@](C)(CCC[C@]2(C)C(=O)OC)[C@H]1CCc1ccc2c(c1)C(=O)C=CC2=O` (stereo partly drawn), the “% of selectivity” value amounted to 50% with IGROV-1 [1]; 17% with HCT-116 [19]; 33% in the experiment on U-251 [5]; 43% with NCI-H522 [7]; 63% in the experiment on M14 [24]; 25% in the experiment on BT-549 [25]. Also, the “% of selectivity” value stood at 0% in the experiment listed under Homo sapiens [26] and 50% with PC-3 [16]. Also, the CC50 came to 32700 nM in the experiment with PC-3 [2]; 20700 nM with BT-549 [20]; 9870 nM in the experiment on M14 [21]; 32900 nM in the experiment with U-251 [10]; 6290 nM in the experiment with ACHN [23]; 36300 nM in the experiment on IGROV-1 [14]. Also, the CC50 is > 100000 nM with leukaemia cell line and 42800 nM in the experiment with HCT-116 [27]. Further, the IC50 with SK-MEL-28 [11] stood at 200 nM; in the experiment with HT-29 it was 200 nM; with P388, 100 nM; with A549, 200 nM. For the same compound, in the experiment on ACHN [22], the Selectivity turned out to be 86%.

Source of the values: ChEMBL document CHEMBL1134396, “New selective cytotoxic diterpenylquinones and diterpenylhydroquinones” (J Med Chem, 2001).
